In ChEMBL document CHEMBL4732019, “Collaborative virtual screening to elaborate an imidazo[1,2-a]pyridine hit series for visceral leishmaniasis” (RSC Med Chem, 2021):

Legend:
[1] = Kinetic solubility of the compound at 200 uM incubated for 24 hrs at pH 2 by HPLC/UV analysis; format: physicochemical; conditions: buffer, pH 2, 24 h
How it was run: (§1)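 Shake-flask method: 10 mM DMSO stock diluted to 200 μM in phosphate buffer pH 2.0 or pH 7.4 (2% DMSO final). Shaken at 500 rpm, 24 h, room temperature, then filtered through polycarbonate membrane. Filtrate quantified by HPLC-UV against 1, 20 and 200 μM standards injected in duplicate.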

[2] = Kinetic solubility of the compound at 200 uM incubated for 24 hrs at pH 7.4 by HPLC/UV analysis; format: physicochemical; conditions: buffer, pH 7.4, 24 h; how it was run: as §1
[3] = Drug uptake in BALB/c mouse plasma at 50 mg/kg, po measured after 24 hrs by LC/MS/MS analysis; format: ADME, organism-based; conditions: in vivo

| Compound | Kinetic_solubility [1] [µg/mL] | Kinetic_solubility [2] [µg/mL] | Drug uptake [3] |
| --- | --- | --- | --- |
| Cc1ccn2c(NC3CCCC3)c(-c3ccc(N(C)C)cc3)nc2c1 | 67 | < 0.5 |  |
| Cc1ccn2c(Nc3ccc(F)cc3)c(-c3ccccn3)nc2c1 | 73 | < 0.5 |  |
| Cc1ccc2nc(-c3ccccn3)c(Nc3ccc4c(c3)OCCO4)n2c1 | 72 | 8 |  |
| Clc1ccc2nc(-c3ccccn3)c(Nc3ccc4c(c3)OCCO4)n2c1 | > 76 | < 0.5 |  |
| COc1ccn2c(Nc3cc(F)cc(F)c3)c(-c3ccccn3)nc2c1 |  |  | Not Active |
| COc1ccn2c(Nc3ccc(F)cn3)c(-c3ccccn3)nc2c1 | > 76 | > 76 |  |
